Experimental data reported in ChEMBL document CHEMBL1129788, “Synthesis and biological activity of 3- and 5-amino derivatives of pyridine-2-carboxaldehyde thiosemicarbazone” (J Med Chem, 1996).

Tests used:
Mus musculus [1] = species: Mus musculus; experiment: Long time survivors(out of 5) are the number of mice that survived for > 60 days relative to the total number of treated mice; format: functional
L1210 = experiment: Compound was tested for inhibition of L1210 cells growth in culture.; format: functional, cell-based; settings: Mus musculus
Procedure, shortened: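 L1210 cells seeded at 2000/well; test agents added 24 h later at various concentrations (at least five per agent). Growth read colorimetrically after adding phenazine methosulfate, with 2-3 h incubation at 37 °C and reading at 492 nm. IC50 is the concentration giving 50% growth inhibition.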

[2] = molecular target: T1, Ribonucleoside-diphosphate reductase subunit M2 (Homo sapiens, UniProt P31350); experiment: Inhibitory activity against CDP reductase.
T1 sequence (P31350 whole entry): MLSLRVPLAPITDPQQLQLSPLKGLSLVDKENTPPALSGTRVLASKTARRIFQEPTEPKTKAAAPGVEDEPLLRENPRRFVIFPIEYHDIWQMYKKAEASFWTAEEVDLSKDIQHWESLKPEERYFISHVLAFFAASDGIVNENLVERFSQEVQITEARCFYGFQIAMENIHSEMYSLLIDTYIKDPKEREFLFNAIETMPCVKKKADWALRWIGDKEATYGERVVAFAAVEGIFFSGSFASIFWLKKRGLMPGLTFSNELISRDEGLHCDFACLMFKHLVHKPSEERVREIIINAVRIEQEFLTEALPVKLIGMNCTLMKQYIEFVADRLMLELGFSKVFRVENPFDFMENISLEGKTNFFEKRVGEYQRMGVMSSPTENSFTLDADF
Procedure, shortened: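 Ribonucleoside diphosphate reductase prepared as non-heme iron and effector-binding subunits. IC50 is 50% inhibition, the mean of two separate determinations.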

Mus musculus [3] = experiment: T/C(100) represents the ratio of the survival time of treated to control animals x 100(daily dosage 60 mg/kg); format: functional
Mus musculus [4] = experiment: Average change in body weight from onset to termination of therapy(daily dosage 40 mg/kg); format: functional
Mus musculus [5] = experiment: Average survival time includes only those mice that died prior to day 60(daily dosage 40 mg/kg); format: functional
Mus musculus [6] = experiment: T/C(100) represents the ratio of the survival time of treated to control animals x 100(daily dosage 40 mg/kg); format: functional
Mus musculus [7] = experiment: Average survival time includes only those mice that died prior to day 60(daily dosage 40 mg/kg)
Mus musculus [8] = experiment: Average survival time includes only those mice that died prior to day 60(daily dosage 80 mg/kg)
Mus musculus [9] = experiment: T/C(100) represents the ratio of the survival time of treated to control animals x 100(daily dosage 80 mg/kg); format: functional
Mus musculus [10] = experiment: Average survival time includes only those mice that died prior to day 60(daily dosage 60 mg/kg)
Mus musculus [11] = experiment: Average survival time includes only those mice that died prior to day 80(daily dosage 40 mg/kg); format: functional
[12] = dose 60 mg/kg, in the assay text read “daily dosage 60 mg/kg” for “daily dosage 40 mg/kg”
[13] = dose 80 mg/kg, in the assay text read “daily dosage 80 mg/kg” for “daily dosage 40 mg/kg”

Row | Structure (SMILES) | Survivors (Mus musculus [1]) | IC50 (L1210) | IC50 [2] | T/C (Mus musculus [3]) | Weight (Mus musculus [4]; [12]) | Average survival (Mus musculus [5]) | T/C (Mus musculus [6]) | Average survival (Mus musculus [7]) | Weight (Mus musculus [4]; dose 40 mg/kg) | Average survival (Mus musculus [8]) | Weight (Mus musculus [4]; [13]) | T/C (Mus musculus [9]) | Average survival (Mus musculus [10]) | Average survival (Mus musculus [11])
1 | CNc1ccc(/C=N/N=C(/N)S)nc1 | 0 | 2400 nM | 1300 nM | 223 | -4.4% | 17.8 days |  |  |  |  |  |  |  | 
2 | CCCCNc1ccc(/C=N/N=C(/N)S)nc1 | 0 | 7800 nM | 2500 nM |  |  |  | 115 | 9.2 days | -4% |  |  |  |  | 
3 | C=CCNc1ccc(/C=N/N=C(/N)S)nc1 | 0 | 4400 nM | 1400 nM | 215 |  | 17.2 days |  |  |  |  |  |  |  | 
4 | CCNc1ccc(/C=N/N=C(/N)S)nc1 | 0 | 3400 nM | 1000 nM |  |  |  |  |  |  | 16.3 days | -3.4% | 204 |  | 
5 | N/C(S)=N/N=C/c1ncc(N)cc1N | 2 | 1100 nM | 9000 nM | 135 | -17.1% | 10.8 days |  |  |  |  |  |  |  | 
6 | CCCNc1ccc(/C=N/N=C(/N)S)nc1 | 0 | 5100 nM | 1400 nM | 146 | -5.2% |  |  |  |  |  |  |  | 11.7 days | 
7 | CNc1cccnc1/C=N/N=C(/N)S | 0 | 1500 nM | 1000 nM |  |  |  | 148 | 11.8 days | -2.9% |  |  |  |  | 
8 | C=CCNc1cccnc1/C=N/N=C(/N)S | 0 | > 10000 nM | 1700 nM |  |  |  |  |  |  | 10.1 days | -2.6% | 126 |  | 
9 | NCc1ccc(/C=N/N=C(/N)S)nc1 | 1 | 2100 nM | 2500 nM |  |  |  |  |  |  |  | -2.4% | 168 |  | 13.4 days
10 | N/C(S)=N/N=C/c1cc(CN2CCOCC2)c(N)cn1 | 0 | > 10000 nM | 11000 nM |  |  |  | 125 | 10 days | -3.5% |  |  |  |  | 
